Source: ChEMBL document CHEMBL5715960, “Epigenetic Co-Deregulation of EZH2/TET1 is a Senescence-Countering, Actionable Vulnerability in Triple-Negative Breast Cancer” (Theranostics, 2019)
The source made the active and inactive calls. No cut-off for these calls is given here.

Tests used:
MCF7 [1] = experiment: Induction of cell cycle arrest in human MCF7 cells assessed as accumulation of cells at S phase measured at 2 uM by BrdU/PI staining based flow cytometric analysis (reference value: 27.7%); assay type: functional
MDA-MB-436 [2] = experiment: Effect on human MDA-MB-436 cells assessed as apoptotic phenotype by measuring increase in p53 expression level at 2 uM in presence of adriamycin by immunoblot analysis; assay type: functional, cell-based
How it was run: (§1)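 Immunoblot of cell lysates after 0.05 µg/ml adriamycin alone, with 2 µM GSK343, or DMSO. α-Tubulin and total H3 used as loading controls.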

MDA-MB-436 [3] = experiment: […] in human MDA-MB-436 cells xenografted in Crl:NU-Foxn1-nu/nu mouse […] administered at 5 mg/kg, ip in presence of adriamycin treated for 21 days by SA-beta-gal staining analysis; assay type: functional, organism-based; conditions: time 21.0 day
How it was run: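 SA-β-gal staining of xenograft tumors. Twice-weekly intraperitoneal GSK343 5 mg/kg, adriamycin 1 mg/kg, the combination, or DMSO, started at a tumor volume of about 50 mm3 and continued for 21 days.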

MDA-MB-231 [4] = experiment: Effect on human MDA-MB-231 cells assessed as apoptotic phenotype by measuring increase in BAX expression level at 2 uM in presence of adriamycin by immunoblot analysis; assay type: functional, cell-based; how it was run: as §1
MDA-MB-231 [5] = experiment: Downregulation of E2F1 in human MDA-MB-231 cells at 2 uM for 2 days by immunoblot analysis; assay type: functional, cell-based; conditions: time 2.0 day
MCF7 [6] = experiment: Effect on human MCF7 cells assessed as increase in TET3 transcription by qRT-PCR analysis; assay type: functional, cell-based
How it was run: (§2)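 qRT-PCR of TET1, TET2 and TET3 transcripts in breast cancer cells exposed to GSK343 (2 µM unless otherwise indicated), shown relative to DMSO-treated cells. Mean ± SD, triplicate unless stated.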

BT-474 [7] = experiment: Effect on human BT-474 cells assessed as increase in TET1 transcription by qRT-PCR analysis; assay type: functional, cell-based; how it was run: as §2
MDA-MB-436 [8] = experiment: Downregulation of EZH2 protein expression in human MDA-MB-436 cells at 2 uM for 2 days by immunoblot analysis; assay type: functional, cell-based; conditions: time 2.0 day
MCF7 [9] = experiment: Cytotoxicity against human MCF7 cells assessed as increase in cell death at 10 uM for 2 days by Guava viacount assay; assay type: toxicity, cell-based; conditions: mcf7, 48 h, time 2 day
How it was run: (§3)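 Cells plated at 2 × 10^4 (24-well) or 1 × 10^5 (12-well), exposed to a range of GSK343 concentrations for 2 days against DMSO solvent control; cell number and viability read by Guava ViaCount flow cytometry, relative to DMSO. Triplicate; mean ± SD.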

MDA-MB-231 [10] = experiment: Effect on human MDA-MB-231 cells expressing shTET1 assessed as increase in p53 cascade by immunoblot analysis; assay type: functional, cell-based
MCF7 [11] = experiment: Upregulation of TP53 gene in human MCF7 cells at 2 uM by qRT-PCR analysis; assay type: functional, cell-based
How it was run: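 Relative transcript levels measured by qRT-PCR in cells treated with 2 µM inhibitor, normalised to DMSO-treated control cells. Triplicate experiments unless stated otherwise; mean ± SD reported; unpaired two-tailed Student's t-test at p < 0.05.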

SK-BR-3 = experiment: Cytotoxicity against human SK-BR-3 cells at 0.5 to 2 uM for 2 days by Guava viacount assay; assay type: toxicity, cell-based; conditions: sk-br-3, 48 h, dose 0.5-2 µM, time 2 day; how it was run: as §3
MDA-MB-436 [12] = experiment: In vivo activation of p53 expression in Crl:NU-Foxn1-nu/nu mouse xenografted with human MDA-MB-436 cells at 5 mg/kg, ip in presence of adriamycin treated for 21 days; assay type: functional, organism-based; conditions: time 21.0 day
MDA-MB-231 [13] = experiment: Induction of apoptosis in human MDA-MB-231 cells assessed as decrease in accumulation of cells at S phase in presence of adriamycin by BrdU/PI-based cell cycle analysis; assay type: functional
How it was run: (§4)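 Cell cycle by BrdU/PI staining and flow cytometry, giving G1, S and G2 fractions. Cells received 0.005 µg/ml adriamycin with or without 2 µM GSK343, or DMSO. Mean ± SD.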

MDA-MB-436 [14] = experiment: Effect on human MDA-MB-436 cells assessed as apoptotic phenotype by measuring increase in PUMA expression level at 2 uM in presence of adriamycin by immunoblot analysis; assay type: functional, cell-based; how it was run: as §1
MDA-MB-231 [15] = experiment: Upregulation of […] signalling in human MDA-MB-231 cells at 2 uM for 2 days by immunoblot analysis; assay type: functional, cell-based; conditions: time 2.0 day
MDA-MB-231 [16] = experiment: Effect on human MDA-MB-231 cells assessed as decrease in H3K27me3 level at 2 uM in presence of adriamycin by immunoblot analysis; assay type: functional, cell-based
How it was run: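 Immunoblot of MDA-MB-231 and MCF7 lysates after 0.005 µg/ml adriamycin with or without 2 µM GSK343, or DMSO. α-Tubulin and total H3 used as loading controls.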

MDA-MB-453 = experiment: Antiproliferative activity against human MDA-MB-453 cells assessed as increase in cell death at 10 uM for 2 days by Guava viacount assay; assay type: functional, cell-based; conditions: time 2.0 day; how it was run: as §3
MDA-MB-231 [17] = experiment: Effect on human MDA-MB-231 cells assessed as increase in global 5hmc level by dot analysis; assay type: functional, cell-based
How it was run: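 Global 5hmC measured by dot blot on genomic DNA from cells given GSK343 or carrying EZH2 knock-down, with DMSO or scrambled shRNA as controls. DNA denatured in 0.1 M NaOH at 99 °C for 5 min, then neutralized with ammonium sulfate pH 7.0. 5 µg spotted, UV-crosslinked, probed with anti-5hmC for 1 h at room temperature, ECL detection, dot intensity quantified. Mean ± SD.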

BT-474 [18] = experiment: Cytotoxicity against human BT-474 cells at 0.5 to 2 uM for 2 days by Guava viacount assay; assay type: toxicity, cell-based; conditions: bt-474, 48 h, dose 0.5-2 µM, time 2 day; how it was run: as §3
BT-474 [19] = experiment: Cytotoxicity against human BT-474 cells assessed as increase in cell death at 10 uM for 2 days by Guava viacount assay; assay type: toxicity, cell-based; conditions: bt-474, 48 h, time 2 day; how it was run: as §3
MDA-MB-231 [20] = experiment: Effect on […] in human MDA-MB-231 cells assessed as repression in TET1 promoter EZH2 by ChiP-qPCR analysis; assay type: functional, cell-based
How it was run: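 Cells treated with GSK343 or DMSO; chromatin immunoprecipitated with anti-EZH2 or anti-H3K27me3 antibody and quantified by qPCR with primers for the TET1 promoter; input as internal control, IgG as negative control.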

MDA-MB-436 [21] = experiment: Antiproliferative activity in human MDA-MB-436 cells assessed as increase in C12FDG based fluorescent SA-beta-gal positive cells at 2 uM in presence of adriamycin by FACS analysis; assay type: functional, cell-based
How it was run: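 Cells given 0.005 µg/ml adriamycin with or without 2 µM GSK343, or DMSO; SA-β-gal activity detected with C12FDG fluorescent substrate by flow cytometry, reported as percent positive cells. Mean ± SD.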

MDA-MB-436 [22] = experiment: Induction of apoptosis in human MDA-MB-436 cells assessed as increase in accumulation of cells at G1 phase in presence of adriamycin by BrdU/PI-based cell cycle analysis; assay type: functional; how it was run: as §4
MDA-MB-231 [23] = experiment: Downregulation of EZH2 protein expression in human MDA-MB-231 cells at 2 uM for 2 days by immunoblot analysis; assay type: functional, cell-based; conditions: time 2.0 day
MDA-MB-436 [24] = experiment: Effect on human MDA-MB-436 cells assessed as apoptotic phenotype by measuring increase in BAX expression level at 2 uM in presence of adriamycin by immunoblot analysis; assay type: functional, cell-based; how it was run: as §1

CCCc1cc(C)[nH]c(=O)c1CNC(=O)c1cc(-c2ccnc(N3CCN(C)CC3)c2)cc2c1cnn2C(C)C
Activity (MCF7 [1]): 22.8% | Activity (MDA-MB-436 [2]): Active | Activity (MDA-MB-436 [3]): Active | Activity (MDA-MB-231 [4]): Active | Activity (MDA-MB-231 [5]): Active | Activity (MCF7 [6]): inactive | Activity (BT-474 [7]): inactive | Activity (MDA-MB-436 [8]): Active | Activity (MCF7 [9]): Non-Toxic | Activity (MDA-MB-231 [10]): inactive | Activity (MCF7 [11]): inactive | Activity (SK-BR-3): Non-Toxic | Activity (MDA-MB-436 [12]): Active | Activity (MDA-MB-231 [13]): Active | Activity (MDA-MB-436 [14]): Active | Activity (MDA-MB-231 [15]): Active | Activity (MDA-MB-231 [16]): Active | Activity (MDA-MB-453): Active | Activity (MDA-MB-231 [17]): Active | Activity (BT-474 [18]): Non-Toxic | Activity (BT-474 [19]): Non-Toxic | Activity (MDA-MB-231 [20]): Active | Activity (MDA-MB-436 [21]): Active | Activity (MDA-MB-436 [22]): Active | Activity (MDA-MB-231 [23]): Active | Activity (MDA-MB-436 [24]): Active
